Consider one molecule from ChEMBL document CHEMBL1147081, “Structure of the deacetylase LpxC bound to the antibiotic CHIR-090: Time-dependent inhibition and specificity in ligand binding” (Proc Natl Acad Sci U S A, 2007).

Assay [1] concerns the target T1, UDP-3-O-acyl-N-acetylglucosamine deacetylase (Aquifex aeolicus (strain VF5)) (UniProt O67648).
T1 sequence (whole entry): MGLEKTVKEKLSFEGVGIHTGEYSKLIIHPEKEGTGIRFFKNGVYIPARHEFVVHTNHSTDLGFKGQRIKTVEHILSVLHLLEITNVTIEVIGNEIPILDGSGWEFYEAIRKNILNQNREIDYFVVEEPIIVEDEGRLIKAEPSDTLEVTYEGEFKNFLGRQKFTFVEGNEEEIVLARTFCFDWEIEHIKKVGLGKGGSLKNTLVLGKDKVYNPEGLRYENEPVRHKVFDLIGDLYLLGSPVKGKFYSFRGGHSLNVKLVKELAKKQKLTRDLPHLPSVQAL
The assay can be described thus: Inhibition of Aquifex aeolicus LpxC.

Assay [2] deals with T2, UDP-3-O-acyl-N-acetylglucosamine deacetylase (Escherichia coli K-12) (UniProt P0A725).
T2 sequence (whole entry): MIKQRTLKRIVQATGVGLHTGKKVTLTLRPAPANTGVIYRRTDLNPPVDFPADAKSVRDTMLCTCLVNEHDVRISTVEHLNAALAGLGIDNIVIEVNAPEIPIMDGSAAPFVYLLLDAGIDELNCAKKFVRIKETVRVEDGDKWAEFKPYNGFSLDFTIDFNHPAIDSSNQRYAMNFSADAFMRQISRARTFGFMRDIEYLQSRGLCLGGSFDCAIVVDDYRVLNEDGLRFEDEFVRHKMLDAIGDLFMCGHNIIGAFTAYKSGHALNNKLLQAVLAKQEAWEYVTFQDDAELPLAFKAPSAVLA
The assay can be described thus: Inhibition of Escherichia coli LpxC at 4 nM.

In assay [3] the test system is Rhizobium leguminosarum. The assay can be described thus: Ratio of Kcat to Km of Rhizobium leguminosarum LpxC. In short, it runs like this: (§1)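 Wild-type and site-directed mutant LpxC (E. coli, R. leguminosarum) expressed and purified, then assayed by a previously described method. Substrate was UDP-3-O-(R-3-hydroxymyristoyl)-N-acetylglucosamine, varied for Michaelis–Menten analysis. KM and kcat came from data sets pooling multiple independent experiments.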

Assay [4] relates to Rhizobium leguminosarum. The assay can be described thus: Activity of Rhizobium leguminosarum LpxC. In short, it runs like this:
as §1

For assay [5], the system named is Rhizobium leguminosarum. The assay can be described thus: Inhibition of Rhizobium leguminosarum LpxC at 0.5 uM.

Broadly, the inhibition is the share of the control response that was lost under treatment. High values mean a response far below the control, low ones a response near the control. By kcat/Km is commonly meant the turnover number divided by the Michaelis constant. A word on the Km: it is the concentration of substrate that gives half-maximal velocity. Usually kcat stands for the maximal rate divided by the concentration of active sites.

Active and inactive are the calls of the source. The calls are words filed in the database; no cut-off is given here. Bounds are passed on as bounds.

`C[C@@H](O)[C@H](NC(=O)c1ccc(C#Cc2ccc(CN3CCOCC3)cc2)cc1)C(=O)NO`: the result in assay [1] was Active. Besides, the inhibition in assay [2] is > 75%; with Rhizobium leguminosarum [5] it was 50%. Moreover, the specificity constant (kcat/Km) in the assay with Rhizobium leguminosarum [3] was 3.5 10^6/M/s. For the same molecule, the Km in the assay with Rhizobium leguminosarum [4] is 4.8 µM. Further, the catalytic constant (kcat) in the assay on Rhizobium leguminosarum [4] amounted to 1.7 s⁻¹.
